MITF TRPM1 HTS: increases MITF-driven TRPM1 promoter luciferase signal; SK-MEL-5 TRPM1-promoter luciferase, 24 h; % of positive control, neutral wells = 0; activation, % at 12.5 µM; 300,000 compounds, 0.75% hits; AID 588334;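 active = mean activation of at least 80% with every replicate also reaching 80%; inconclusive = mean reaches 80% but some replicate falls short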
Wnt act: activates Wnt/beta-catenin signaling in a reporter cell assay. activator, plate reader. activation, % at 9.35 µM. 300,000 compounds, 1.2% hits. AID 743398; in the data active = activation above about 30%, passing the limit was not always enough; inconclusive = no clear call, values can overlap the other calls
HSF-1 act: increases HSF-1 driven luciferase reporter signal; NIH3T3-HGL HSF-1 luciferase reporter, MG132, 8 h; 100% = twice DMSO control signal; activation, % at 9 µM; 300,000 compounds, 1.7% hits;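 active = mean replicate activation of at least 50% with a set share of replicates each reaching 50%; inconclusive = only one of those two conditions met; inactive = mean below 50% and too few replicates reaching it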
SR-BI DiI-HDL act: activators of SR-BI mediated HDL lipid uptake | CHO ldlA[mSR-BI] cells, DiI-HDL uptake fluorescence, 3 h; 100 = double the neutral-control signal | activation, % at 12.5 µM | 320,000 compounds, 0.096% hits | AID 504775;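 active = mean replicate activation of at least 60% and every replicate at or above 60%; inconclusive = mean or all-replicate condition met, but not both; inactive = mean below 60% and not all replicates reaching 60%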
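system = CHO ldlA[mSR-BI] cells, LDL receptor-null, SR-BI overexpressing | medium = Ham's F12 with 0.5% BSA, HEPES 25 mM, pH 7.4 | probe or stimulus = DiI-HDL 10 µg/mL | compound dosing = single-point compound dose | incubation = compound exposure 3 h, 37 °C | technique = DiI fluorescence, bottom read | read-out = cell-associated DiI fluorescence as measure of HDL uptake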
SR-BI DiI inh: blocks mouse SR-BI lipid uptake from DiI-HDL; ldlA[mSR-BI] CHO cells, DiI-HDL uptake fluorescence, 3 h; inhibition, % at 12.5 µM; 320,000 compounds, 0.96% hits; Q61009;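 active = mean replicate inhibition of at least 70% and a set share of replicates each scoring 70 or more; inconclusive = meets just one of the two criteria; inactive = fails both criteria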
Target sequence (Q61009 whole entry, looked up): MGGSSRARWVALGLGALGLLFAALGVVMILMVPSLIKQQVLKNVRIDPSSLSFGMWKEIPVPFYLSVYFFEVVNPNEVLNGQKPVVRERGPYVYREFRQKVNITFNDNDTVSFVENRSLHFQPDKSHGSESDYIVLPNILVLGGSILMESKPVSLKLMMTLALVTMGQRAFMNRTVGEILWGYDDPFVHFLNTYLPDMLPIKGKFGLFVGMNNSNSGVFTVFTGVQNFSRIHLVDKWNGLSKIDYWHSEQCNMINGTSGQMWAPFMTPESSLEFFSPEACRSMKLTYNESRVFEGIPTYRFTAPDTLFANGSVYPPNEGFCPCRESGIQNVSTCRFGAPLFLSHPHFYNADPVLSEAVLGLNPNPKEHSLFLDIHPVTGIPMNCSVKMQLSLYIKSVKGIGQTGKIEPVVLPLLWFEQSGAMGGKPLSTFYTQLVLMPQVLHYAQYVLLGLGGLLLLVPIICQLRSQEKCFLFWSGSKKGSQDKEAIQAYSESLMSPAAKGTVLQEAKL
Large screens that a line does not name were inactive. In the library only some 3.6% were active in any assay of this set; here they are far more common.

S=C(NCc1ccco1)N/N=C/c1ccc(Cl)cc1	HSF-1 act 95
Cn1c(=O)c2cc(NC(=O)NCc3ccc(Cl)cc3Cl)ccc2n1Cc1ccccc1	none (no result: MITF TRPM1 HTS, HSF-1 act, SR-BI DiI-HDL act, SR-BI DiI inh)
CCC(=O)Nc1cccc(C(=O)c2ccccc2)c1	none (no result: Wnt act)
CCCCOc1ccc(/C=C/C2=CC(C)(C)NC(=S)N2)cc1OCC	SR-BI DiI inh 89
O=C(CNC(=O)c1ccccc1Cl)OCC(=O)N1CCc2ccccc21	HSF-1 act 55.0
CCOc1ccc(NC(=O)c2cc3c(C)nc4ccccc4c3o2)cc1	SR-BI DiI inh 98.6
O=C(Nc1cc(Cl)cc(Cl)c1)c1cnn2cccnc12	none
COc1ccc(/C=C/C(=O)Nc2cccnc2Cl)cc1	MITF TRPM1 HTS 97, Wnt act 43
C[C@H]1CN(S(=O)(=O)C(C)(C)C)[C@@H](CCO)/C1=C\c1ccccc1	none (no result: MITF TRPM1 HTS, HSF-1 act, SR-BI DiI-HDL act, SR-BI DiI inh)
Cc1cccc(NC(=O)CC(C)S(=O)(=O)c2ccc3c(c2)NC(=O)CO3)c1C (configuration not stated)	HSF-1 act 105
COc1ccccc1CNc1ccc2c(c1)OC[C@H](CC(C)C)NS2(=O)=O	none (no result: MITF TRPM1 HTS, HSF-1 act, SR-BI DiI-HDL act, SR-BI DiI inh)
CC(=NCc1ccco1)c1c(C)[nH]n(-c2nc3ccccc3s2)c1=O	none (no result: Wnt act, HSF-1 act)
COC(=O)[C@@H]1C[C@H]2CC[C@H](O)C[C@H]2N1Cc1ccc(C)s1	SR-BI DiI-HDL act 60
CCOC(=O)c1ccc(N/C=C/C(=O)C(C)(C)C)cc1	Wnt act 77.6
C[C@H](CO)N1C[C@H](C)[C@@H](CN(C)Cc2ccc(Oc3ccccc3)cc2)OCc2cnnn2CCCC1=O	none (no result: MITF TRPM1 HTS, HSF-1 act, SR-BI DiI-HDL act, SR-BI DiI inh)
COc1c(OC(C)=O)ccc(/C=C/c2ccc3cccc(OCc4ccccc4)c3n2)c1[N+](=O)[O-]	HSF-1 act 61 (no result: Wnt act)
CCn1c(=NC(=O)c2cccc(N3C(=O)CCC3=O)c2)sc2c(OC)ccc(OC)c21	SR-BI DiI inh 91
O=C(c1ccc(NS(=O)(=O)c2cccc([N+](=O)[O-])c2)cc1)N1CCN(C(=O)c2ccco2)CC1	SR-BI DiI-HDL act 63.1 (no result: HSF-1 act)
CCCCC[C@@H](C)N1C[C@H](COCc2ccccc2)Oc2cc(N3CCC[C@H]3C(N)=O)ccc2S1(=O)=O	none (no result: MITF TRPM1 HTS, HSF-1 act, SR-BI DiI-HDL act, SR-BI DiI inh)
COc1ccc(C(=O)N/N=C/C(=O)c2ccccc2)cc1	Wnt act 32
Clc1ccc(-c2ncc3ccccn23)cc1	HSF-1 act 63
Cn1c(=O)n(C)c2cc(/C=N/NC(=O)c3ccncc3)ccc21	none (no result: MITF TRPM1 HTS, Wnt act, SR-BI DiI-HDL act, SR-BI DiI inh)
COCc1cc(N2CCN(C(=O)OC(C)(C)C)C[C@@H]2C)ccc1N1CC[C@@H](O)C1	none (no result: MITF TRPM1 HTS, HSF-1 act, SR-BI DiI-HDL act, SR-BI DiI inh)
CCC(C)(C)c1ccc2c(c1)C(=O)c1ccccc1C2=O	Wnt act 38.9
Cc1nc2c(-c3ccc(Cl)cc3)cnn2c(N)c1-c1ccc(F)cc1	none (no result: MITF TRPM1 HTS)
CCN1C(=O)[C@H]2[C@@H](c3ccc(OC)cc3)N[C@]3(CCCN(CC4CCCCC4)C3=O)[C@H]2C1=O	none (no result: MITF TRPM1 HTS, HSF-1 act, SR-BI DiI-HDL act, SR-BI DiI inh)
O=C(c1[nH]c(C(F)(F)F)nc1-c1ccccc1)N1CCC(Cc2ccccc2)CC1	none (no result: MITF TRPM1 HTS, HSF-1 act, SR-BI DiI-HDL act, SR-BI DiI inh)
CC1(C)OC(=O)NC1c1ccccc1 (configuration not stated)	none (no result: MITF TRPM1 HTS, HSF-1 act, SR-BI DiI-HDL act, SR-BI DiI inh)
CCN(CC)c1ccc(/C=N/NC(=O)c2nnn(-c3nonc3N)c2CN(C)C2CCCCC2)cc1	none (no result: MITF TRPM1 HTS, HSF-1 act, SR-BI DiI-HDL act, SR-BI DiI inh)
O=C(Nc1cnn(Cc2ccccc2)c1)c1cc2nc(-c3ccco3)cc(C(F)(F)F)n2n1	SR-BI DiI inh 71
CC(=O)Nc1ccc(C(=O)N2CCOCC2c2cc(C(=O)NCc3ccccc3)no2)cc1 (configuration not stated)	none (no result: MITF TRPM1 HTS, HSF-1 act, SR-BI DiI-HDL act, SR-BI DiI inh)
CCN(CC)S(=O)(=O)c1ccc(NS(=O)(=O)c2cccc(C)c2)cc1	Wnt act 39.5
CCn1c(SCC(=O)Nc2cc(OC)ccc2OC)nc2c(c1=O)SCC2	none
O=C(Nc1ccc2sccc2c1)c1ccc(Cl)s1	HSF-1 act 72
Cn1ncc2c1NC(c1ccc(F)cc1)SCC2=O (configuration not stated)	none (no result: MITF TRPM1 HTS, HSF-1 act, SR-BI DiI-HDL act, SR-BI DiI inh)
CCC(=O)NCCc1nc2cc(NC(=O)c3ccc(Cl)cc3)ccc2n1C	MITF TRPM1 HTS 123, Wnt act 37
CCCc1cc(C(=O)Nc2ccc(CC)cc2)no1	MITF TRPM1 HTS 159, Wnt act 39
Cc1ccc2nc(-c3ccc(NC(=S)NC(=O)C(C)C)cc3)sc2c1	MITF TRPM1 HTS 96
CCC(C)NC(=O)c1cc2cc3ccc(OC)cc3nc2s1 (configuration not stated)	Wnt act 45.0
CCOc1ccc(-c2c(C(=O)N/N=C/c3c[nH]c4ccccc34)nnn2-c2nonc2N)cc1	SR-BI DiI inh 88
O=C(NC(=S)Nc1ccccc1)c1cccs1	MITF TRPM1 HTS 101 (no result: SR-BI DiI-HDL act, SR-BI DiI inh)
COC(=O)C1=C(N)Oc2c(oc(CO)cc2=O)C1c1ccc(F)cc1 (configuration not stated)	Wnt act 40 (no result: MITF TRPM1 HTS, SR-BI DiI-HDL act, SR-BI DiI inh)
Cc1cccc(-n2c(C)cc(C=C(C#N)C#N)c2C)c1	none (no result: Wnt act)
O=C(COC(=O)c1cc(S(=O)(=O)N2CCOCC2)ccc1F)Nc1ccccc1C(F)(F)F	none (no result: MITF TRPM1 HTS, HSF-1 act, SR-BI DiI-HDL act, SR-BI DiI inh)
